Data set [1] deals with Mus musculus. The data set is described as follows: Cognition enhancing effect in […] mouse assessed as reversal of scopolamine-induced amnesia by measuring difference between training session and retention session time at MED treated 20 mins prior to training session followed by scopolamine challenge immediately after training session by passive avoidance test.
Data set [2] relates to Mus musculus. The data set is described as follows: Cognition enhancing effect in ip dosed mouse assessed as reversal of scopolamine-induced amnesia treated 20 mins prior to training session followed by scopolamine challenge immediately after training session by passive avoidance test. The data set is classed as functional. Particulars: read-out: MED.
Data set [3] can be described thus: Half life in PBS at 1 uM by LC-MS/MS analysis. The data set is classed as physicochemical. The method, boiled down:
(§1)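 Analyte at 1 µM final in PBS or in plasma from male Sprague-Dawley rats (plasma stored at −80 °C), incubated at 37 °C. Sampled in triplicate at 0, 30, 60 and 120 min, then internal standard added. Quantified by ESI-positive LC-MS/MS in MRM mode (C18 column, formic acid/acetonitrile gradient) against calibration from 0–1.00 µM. Enalapril checked plasma hydrolytic activity; t1/2 extrapolated from concentration-time curves.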

A short description of data set [4]: Half life in Sprague-Dawley rat plasma at 1 uM by LC-MS/MS analysis. The data set is classed as ADME, cell-free. A digest of the protocol: as §1
Data set [5] has as its system Mus musculus. The data set is described as follows: Toxicity in sc dosed CD-1 albino mouse assessed as effect on motor co-ordination at cognition enhancing MED by rota rod test. Type of data set: organism-based. Particulars: in vivo. A general note: Falling from the rotarod earlier than controls is read as motor impairment.
Data set [6] relates to Mus musculus. As to the kind of experiment: Toxicity in sc dosed CD-1 albino mouse assessed as effect on spontaneous motility at cognition enhancing MED by hole-board test. Type of data set: organism-based. The following applies: in vivo.
Data set [7] deals with Mus musculus. As to the kind of experiment: Toxicity in sc dosed CD-1 albino mouse assessed as gross behavior abnormality at cognition enhancing MED. Type of data set: organism-based. The following applies: in vivo.
Data set [8] has as its system Mus musculus. As to the kind of experiment: Cognition enhancing effect in sc dosed CD-1 albino mouse assessed as reversal of scopolamine-induced amnesia treated 20 mins prior to training session followed by scopolamine challenge immediately after training session by passive avoidance test. Type of data set: functional. Particulars: CD-1, sc, read-out: MED. A digest of the protocol: (§2)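 Mouse passive-avoidance test using a modified Jarvik–Kopp protocol. Drug in saline with 10% DMSO, given s.c. 20 min before training in a 1:10 dilution series up to 10 mg/kg. Scopolamine 1.5 mg/kg i.p. given right after the punishment/training session. Saline controls got an extra saline injection. Each value is the mean of 12–14 mice; the read-out is minimal effective dose.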

Data set [9] deals with Mus musculus. The data set is described as follows: Cognition enhancing effect in sc dosed CD-1 albino mouse assessed as reversal of scopolamine-induced amnesia by measuring difference between training session and retention session time at MED treated 20 mins prior to training session followed by scopolamine challenge immediately after training session by passive avoidance test. Type of data set: functional. A digest of the protocol:
as §2

For data set [10], the system named is Mus musculus. As to the kind of experiment: Potency index, ratio of piracetam MED to compound MED for cognition enhancing effect in sc dosed CD-1 albino mouse. The data set is classed as functional.
The nature of data set [11]: Stability in Sprague-Dawley rat plasma assessed as parent compound remaining at 1 uM after 60 mins by LC-MS/MS analysis. Particulars: read-out: Stability. The data set is classed as ADME, cell-free. The method, boiled down: as §1
Data set [12] has as its system Plasma. The data set is described as follows: Drug metabolism in Sprague-Dawley rat plasma assessed as 1-(4-(4-Fluorophenylsulfonyl)-2-(hydroxymethyl)piperazin-1-yl)ethanone formation at 1 uM after 60 mins by LC-MS/MS analysis. Type of data set: ADME, cell-free. Particulars: 1 h. The method, boiled down: as §1
A short description of data set [13]: Stability in Sprague-Dawley rat plasma assessed as parent compound remaining at 1 uM after 2 hrs by LC-MS/MS analysis. The data set is classed as ADME, cell-free. Particulars: read-out: Stability. A digest of the protocol: as §1
Data set [14] has as its system Plasma. As to the kind of experiment: Drug metabolism in Sprague-Dawley rat plasma assessed as 1-(4-Benzoyl-3-(hydroxymethyl)piperazin-1-yl)propan-1-one formation at 1 uM after 60 mins by LC-MS/MS analysis. The data set is classed as ADME, cell-free. The following applies: 1 h. A digest of the protocol: as §1
In data set [15] the test system is Plasma. The data set is described as follows: Drug metabolism in Sprague-Dawley rat plasma assessed as 1-(4-Benzoyl-2-(hydroxymethyl)piperazin-1-yl)propan-1-one formation at 1 uM after 60 mins by LC-MS/MS analysis. The data set is classed as ADME, cell-free. Particulars: 1 h. The method, boiled down:
as §1

The values below come from ChEMBL document CHEMBL3992563, “Piperazines as nootropic agents: New derivatives of the potent cognition-enhancer DM235 carrying hydrophilic substituents” (Bioorg Med Chem, 2017).

Structures are written as SMILES.

`CC(=O)N1CCN(S(=O)(=O)c2ccc(F)cc2)C(C)C1` (centres undefined): in data set [1], the Time is 82.6 s. The minimal effective dose in [2] came to 0.1 mg/kg.
For `CC(=O)N1CCN(S(=O)(=O)c2ccc(F)cc2)CC1C` (centres undefined), in that order: 83.9 s and 1 mg/kg.
For `CCC(=O)N1CCN(C(=O)c2ccccc2)C(C)C1` (centres undefined), in that order: 60.2 s and 0.1 mg/kg.
`CCC(=O)N1CCN(C(=O)c2ccccc2)CC1C` (centres undefined): the minimal effective dose in data set [2] is greater than 10 mg/kg.
As usually defined, the half-life is how long it takes for the measured level to halve. On to `CC(=O)N1CCN(S(=O)(=O)c2ccc(F)cc2)CC1`, for which the half-life at 1 µM in [3] and in data set [4] was no less than 4 h each time. Moreover, the minimal effective dose in [2] turned out to be 0.01 mg/kg.
Regarding `COCC1CN(S(=O)(=O)c2ccc(F)cc2)CCN1C(C)=O` (centres undefined), the half-life at 1 µM in data set [3] and in data set [4] was no less than 4 h each time. Moreover, the Activity result in [5], in data set [6] and in [7] was “Non-Toxic” throughout. In [8], the minimal effective dose was greater than 10 mg/kg.
In the case of `CCC(=O)N1CCN(C(=O)c2ccccc2)C(COC)C1` (centres undefined), the half-life at 1 µM in [3] and in data set [4] was no less than 4 h throughout. Further, the Activity result in [5], in [6] and in data set [7] was “Non-Toxic” in each case. Moreover, the Time in data set [9] was 73.4 s. Besides, the Ratio in data set [10] was 3 - 300. For the same compound, the minimal effective dose in data set [8] was determined as 1 mg/kg.
As for `CCC(=O)N1CCN(C(=O)c2ccccc2)[C@H](CO)C1`, the Time in data set [9] is listed as 58.8 s. Besides, in data set [8], the minimal effective dose came to 1 mg/kg.
With `CCOC(=O)C1CN(S(=O)(=O)c2ccc(F)cc2)CCN1C(C)=O` (centres undefined), the half-life at 1 µM in data set [3] is no less than 4 h; in data set [4], 0.617 h. Further, the Activity result in [5], in data set [6] and in data set [7] was “Non-Toxic” each time. In addition, the Time in data set [9] came to 50.1 s. Moreover, the remaining at 1 h, 1 µM in data set [11] was less than 50%. In [10], the Ratio was 3 - 300. For the same compound, the minimal effective dose in data set [8] came out at 1 mg/kg.
Take `CCC(=O)N1CCN(C(=O)c2ccccc2)CC1COC` (centres undefined): the half-life at 1 µM in data set [3] and in data set [4] was no less than 4 h in each case. The Activity result in data set [5], in [6] and in [7] was “Non-Toxic” throughout. In addition, the Time in data set [9] stood at 79.7 s. The Ratio in data set [10] is 3 - 300. For the same compound, the minimal effective dose in [8] turned out to be 10 mg/kg.
Consider `CC(=O)OCC1CN(S(=O)(=O)c2ccc(F)cc2)CCN1C(C)=O` (centres undefined), for which the half-life at 1 µM is no less than 4 h in data set [3] and 0.5 h in data set [4]. In addition, the Drug metabolism entry in data set [12] is “Metabolite_Detected”. The Activity result in data set [5], in [6] and in data set [7] was “Non-Toxic” throughout. Moreover, in [13], the remaining at 2 h, 1 µM is no more than 10%. Also, the minimal effective dose in data set [8] was greater than 10 mg/kg.
With `CC(=O)OC[C@H]1CN(C(C)=O)CCN1S(=O)(=O)c1ccc(F)cc1`, the Time in [9] was 70.6 s. In addition, in data set [8], the minimal effective dose was 1 mg/kg.
Take `COCC1CN(C(C)=O)CCN1S(=O)(=O)c1ccc(F)cc1` (centres undefined): the half-life at 1 µM in [3] and in data set [4] was no less than 4 h throughout. Besides, the Activity result in data set [5], in [6] and in [7] was “Non-Toxic” in each case. Besides, in [9], the Time was found to be 76.5 s. The Ratio in [10] was 3 - 300. In addition, in data set [8], the minimal effective dose was found to be 1 mg/kg.
Take `CCOC(=O)C1CN(C(=O)CC)CCN1C(=O)c1ccccc1` (centres undefined): the half-life at 1 µM in data set [3] is no less than 4 h; in data set [4], 0.433 h. For the same compound, the Activity result in data set [5], in [6] and in data set [7] was “Non-Toxic” throughout. For the same compound, the Time in data set [9] is reported as 56.6 s. The remaining at 1 h, 1 µM in data set [11] was less than 50%. In addition, the Ratio in [10] is 3 - 300. For the same compound, in [8], the minimal effective dose came to 1 mg/kg.
`CCOC(=O)C1CN(C(=O)c2ccccc2)CCN1C(=O)CC` (centres undefined): the half-life at 1 µM in [3] was no less than 4 h; in data set [4] it was 0.2 h. Further, the Activity result in data set [5], in data set [6] and in data set [7] was “Non-Toxic” each time. Also, in data set [9], the Time stood at 51.1 s. In addition, the remaining at 1 h, 1 µM in data set [11] is less than 50%. Moreover, in data set [10], the Ratio is 3 - 300. In data set [8], the minimal effective dose was 1 mg/kg.
`CCC(=O)N1CCN(C(=O)c2ccccc2)[C@@H](CO)C1`: the Time in [9] is 55 s. Moreover, the minimal effective dose in data set [8] was determined as 1 mg/kg.
With `CCC(=O)N1CCN(C(=O)c2ccccc2)C(COC(C)=O)C1` (centres undefined), the half-life at 1 µM in data set [3] was no less than 4 h; in data set [4], 1.67 h. In addition, the Activity result in data set [5], in [6] and in data set [7] was “Non-Toxic” throughout. In addition, in data set [13], the remaining at 2 h, 1 µM amounted to 50%. For the same compound, in [14], the Drug metabolism result is recorded as “Metabolite_Detected”. The minimal effective dose in data set [8] is greater than 10 mg/kg.
Regarding `CC(=O)OC[C@@H]1CN(C(C)=O)CCN1S(=O)(=O)c1ccc(F)cc1`, the Time in data set [9] was determined as 64.5 s. In addition, the minimal effective dose in data set [8] amounted to 1 mg/kg.
With `CCC(=O)N1CCN(C(=O)c2ccccc2)CC1COC(C)=O` (centres undefined), the half-life at 1 µM in [3] was no less than 4 h; in [4], 2.57 h. Moreover, the Drug metabolism result in [15] is “Metabolite_Detected”. Besides, the Activity entry in [5], in data set [6] and in data set [7] was “Non-Toxic” throughout. For the same compound, the remaining at 2 h, 1 µM in data set [13] amounted to 60%. In [9], the Time was determined as 62.2 s. Moreover, in data set [10], the Ratio is 3 - 300. In data set [8], the minimal effective dose is 1 mg/kg.
Take `CCOC(=O)C1CN(C(C)=O)CCN1S(=O)(=O)c1ccc(F)cc1` (centres undefined): the half-life at 1 µM was no less than 4 h in data set [3] and 0.35 h in data set [4]. Moreover, the Activity result in [5], in data set [6] and in data set [7] was “Non-Toxic” each time. In addition, the Time in data set [9] worked out at 55.7 s. The remaining at 1 h, 1 µM in data set [11] is less than 50%. Further, in data set [10], the Ratio is listed as 3 - 300. The minimal effective dose in data set [8] came to 0.1 mg/kg.
`CCOC(=O)[C@H](CCc1ccccc1)N[C@@H](C)C(=O)N1CCC[C@H]1C(=O)O` [ENALAPRIL]: the values for the half-life at 1 µM in [3] and in data set [4] were no less than 4 h and 1.57 h, respectively.
As for `NC(=O)CN1CCCC1=O` [PIRACETAM], the Time in [1] is 82.4 s. Besides, the minimal effective dose in data set [2] stood at 30 mg/kg.
For the compound `CC(=O)NC1CCN(S(=O)(=O)c2ccc(F)cc2)CC1` [SAPUNIFIRAM], the minimal effective dose in data set [2] was determined as 0.01 mg/kg.
With `CCC(=O)N1CCN(C(=O)c2ccccc2)CC1` [SUNIFIRAM], the half-life at 1 µM in [3] and in data set [4] was no less than 4 h throughout. Also, the minimal effective dose in data set [2] stood at 0.001 mg/kg.
Turning to `O=C1CCC2CN(S(=O)(=O)c3ccc(F)cc3)CCN12` (centres undefined) [UNIFIRAM], the minimal effective dose in [2] amounted to 0.001 mg/kg.
